Measured values reported in ChEMBL document CHEMBL1154153, “Design, synthesis and antimycobacterial activity of some novel imidazo[1,2-c]pyrimidines” (2009).
In brackets after ≈: the same amount, converted by molar mass.

Tests used:
Format in all cases: functional
[1] = tested on: Mycobacterium tuberculosis; test: Antimycobacterial activity against Mycobacterium tuberculosis H37Rv after 14 days by serial dilution technique; settings: 336 h
How it was run: (§1)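 H37Rv kept on L–J medium at 37 °C. Inoculum made by homogenizing growth with glass beads in Tween-albumin Middlebrook 7H9, letting large particles settle, and adjusting the supernatant to 3 ×10⁸ CFU by McFarland standard, with CFU/mL checked by plating. 0.1 mL went onto L–J slants with Gruft supplement holding serially diluted compound. Incubated 37 °C, read at 14, 21, 30 days. MIC was the lowest concentration with clear tubes; triplicate.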

[2] = tested on: Mycobacterium tuberculosis; test: Antimycobacterial activity against Mycobacterium tuberculosis H37Rv after 21 days by serial dilution technique; settings: 504 h; how it was run: as §1
[3] = tested on: Mycobacterium tuberculosis; test: Antimycobacterial activity against Mycobacterium tuberculosis H37Rv after 30 days by serial dilution technique; how it was run: as §1

SMILES | MIC [1] [µg/mL] | MIC [2] [µg/mL] | MIC [3] [µg/mL]
CCOC(=O)C1=C(Nc2ccccc2Cl)N=C(c2ccccc2)N2CCN=C12 | > 200 | > 200 | > 200
CCOC(=O)C1=C(Nc2ccc(OC)cc2)N=C(c2ccccc2)N2CCN=C12 | 5 (≈ 12.8 µM) | 5 (≈ 12.8 µM) | 50 (≈ 128 µM)
CCOC(=O)C1=C(Nc2ccccc2)N=C(c2ccccc2)N2CCN=C12 | 50 (≈ 139 µM) | 50 (≈ 139 µM) | 100 (≈ 277 µM)
CCOC(=O)C1=C(Nc2cccc(C(F)(F)F)c2)N=CN2CCN=C12 | 100 (≈ 284 µM) | 100 (≈ 284 µM) | > 200
CCOC(=O)C1=C(Nc2ccc(Cl)cc2)N=CN2CCN=C12 | 5 (≈ 15.7 µM) | 5 (≈ 15.7 µM) | 20 (≈ 62.7 µM)
CCOC(=O)C1=C(NCc2ccccc2)N=CN2CCN=C12 | 20 (≈ 67 µM) | 20 (≈ 67 µM) | 100 (≈ 335 µM)
CCOC(=O)C1=C(Nc2ccccc2C)N=CN2CCN=C12 | > 200 | > 200 | > 200
CCOC(=O)C1=C(Nc2ccccc2F)N=C(c2ccccc2)N2CCN=C12 | > 200 | > 200 | > 200
CCOC(=O)C1=C(Nc2ccc(Cl)cc2)N=C(c2ccccc2)N2CCN=C12 | 20 (≈ 50.7 µM) | 20 (≈ 50.7 µM) | 50 (≈ 127 µM)
CCOC(=O)C1=C(Nc2ccccc2F)N=CN2CCN=C12 | 5 (≈ 16.5 µM) | 5 (≈ 16.5 µM) | 50 (≈ 165 µM)
CCOC(=O)C1=C(Nc2ccc(C)cc2)N=CN2CCN=C12 | 5 (≈ 16.8 µM) | 5 (≈ 16.8 µM) | 50 (≈ 168 µM)
CCOC(=O)C1=C(Nc2ccc(Br)cc2)N=C(c2ccccc2)N2CCN=C12 | 100 (≈ 228 µM) | 100 (≈ 228 µM) | > 200
CCOC(=O)C1=C(NC)N=C(c2ccccc2)N2CCN=C12 | > 200 | > 200 | > 200
CCOC(=O)C1=C(Nc2ccccc2C)N=C(c2ccccc2)N2CCN=C12 | 100 (≈ 267 µM) | 100 (≈ 267 µM) | > 200
CCOC(=O)C1=C(Nc2ccc(C)cc2)N=C(c2ccccc2)N2CCN=C12 | 100 (≈ 267 µM) | 100 (≈ 267 µM) | > 200
CCOC(=O)C1=C(NC)N=CN2CCN=C12 | > 200 | > 200 | > 200

SMILES | MIC [1] [µg/mL] | MIC [2] [µg/mL] | MIC [3] [µg/mL]
CCOC(=O)C1=C(Nc2ccccc2)N=CN2CCN=C12 | 20 (≈ 70.3 µM) | 20 (≈ 70.3 µM) | 50 (≈ 176 µM)
CCOC(=O)C1=C(Nc2cccc(Cl)c2)N=C(c2ccccc2)N2CCN=C12 | > 200 | > 200 | > 200
CCOC(=O)C1=C(Nc2ccc(F)cc2)N=CN2CCN=C12 | 5 (≈ 16.5 µM) | 5 (≈ 16.5 µM) | 20 (≈ 66.2 µM)
CCOC(=O)C1=C(NCc2ccccc2)N=C(c2ccccc2)N2CCN=C12 | > 200 | > 200 | > 200
CCNC1=C(C(=O)OCC)C2=NCCN2C=N1 | > 200 | > 200 | > 200
CCOC(=O)C1=C(Nc2ccc(F)cc2)N=C(c2ccccc2)N2CCN=C12 | 5 (≈ 13.2 µM) | 5 (≈ 13.2 µM) | 20 (≈ 52.9 µM)
CCOC(=O)C1=C(Nc2ccccc2OC)N=C(c2ccccc2)N2CCN=C12 | > 200 | > 200 | > 200
CCOC(=O)C1=C(Nc2ccc(OC)cc2)N=CN2CCN=C12 | 2 (≈ 6.36 µM) | 2 (≈ 6.36 µM) | 20 (≈ 63.6 µM)
CCOC(=O)C1=C(Nc2cccc(C)c2)N=CN2CCN=C12 | > 200 | > 200 | > 200
CCOC(=O)C1=C(Nc2cccc(Cl)c2)N=CN2CCN=C12 | > 200 | > 200 | > 200
CCOC(=O)C1=C(Nc2ccc(Br)cc2)N=CN2CCN=C12 | 50 (≈ 138 µM) | 50 (≈ 138 µM) | 100 (≈ 275 µM)
CCOC(=O)C1=C(Nc2ccccc2OC)N=CN2CCN=C12 | > 200 | > 200 | > 200
CCNC1=C(C(=O)OCC)C2=NCCN2C(c2ccccc2)=N1 | > 200 | > 200 | > 200
CCOC(=O)C1=C(Nc2ccccc2Cl)N=CN2CCN=C12 | > 200 | > 200 | > 200
NCC[C@H](O)C(=O)N[C@@H]1C[C@H](N)[C@@H](O[C@H]2O[C@H](CN)[C@@H](O)[C@H](O)[C@H]2O)[C@H](O)[C@H]1O[C@H]1O[C@H](CO)[C@@H](O)[C@H](N)[C@H]1O [AMIKACIN] | 2 (≈ 3.42 µM) | 2 (≈ 3.42 µM) | 2 (≈ 3.42 µM)
CO[C@H]1/C=C/O[C@@]2(C)Oc3c(C)c(O)c4c(c3C2=O)C2=NC3(CCN(CC(C)C)CC3)NC2=C(NC(=O)/C(C)=C\C=C\[C@H](C)[C@H](O)[C@@H](C)[C@@H](O)[C@@H](C)[C@H](OC(C)=O)[C@@H]1C)C4=O [RIFABUTIN] | 0.05 (≈ 0.059 µM) | 0.05 (≈ 0.059 µM) | 0.05 (≈ 0.059 µM)
